The values below come from publication PMC3158820 (ACS chemical biology, 2011).

“Also recorded” adds a separate entry of the source.

In one data set the test system is S. Typhimurium Lon. The following applies: cited from earlier work.
Data set [1] concerns the target T1, human Lon (Homo sapiens, UniProt P36776).
T1 sequence (P36776 68-959): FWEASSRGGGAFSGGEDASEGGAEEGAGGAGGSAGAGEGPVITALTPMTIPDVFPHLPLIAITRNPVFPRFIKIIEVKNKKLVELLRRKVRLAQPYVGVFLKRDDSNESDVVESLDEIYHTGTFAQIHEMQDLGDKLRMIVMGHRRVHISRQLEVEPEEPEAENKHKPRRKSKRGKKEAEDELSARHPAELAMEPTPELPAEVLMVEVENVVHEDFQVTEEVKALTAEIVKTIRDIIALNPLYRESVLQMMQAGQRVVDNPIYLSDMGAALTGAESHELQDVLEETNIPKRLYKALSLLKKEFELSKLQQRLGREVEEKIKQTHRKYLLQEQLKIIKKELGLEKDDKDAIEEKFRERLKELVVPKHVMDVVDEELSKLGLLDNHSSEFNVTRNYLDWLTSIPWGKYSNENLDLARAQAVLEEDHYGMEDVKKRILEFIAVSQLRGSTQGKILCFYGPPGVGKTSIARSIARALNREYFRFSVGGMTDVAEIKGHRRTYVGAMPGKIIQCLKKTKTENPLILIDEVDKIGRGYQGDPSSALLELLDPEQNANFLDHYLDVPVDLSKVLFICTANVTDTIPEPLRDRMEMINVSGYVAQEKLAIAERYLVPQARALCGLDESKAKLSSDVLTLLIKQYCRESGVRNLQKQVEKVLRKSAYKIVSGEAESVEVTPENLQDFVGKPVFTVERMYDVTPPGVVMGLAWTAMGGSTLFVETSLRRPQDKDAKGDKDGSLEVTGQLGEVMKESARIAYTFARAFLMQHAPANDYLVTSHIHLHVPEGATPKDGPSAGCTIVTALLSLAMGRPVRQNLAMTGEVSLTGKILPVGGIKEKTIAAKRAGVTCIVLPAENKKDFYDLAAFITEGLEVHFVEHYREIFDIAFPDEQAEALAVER
Description: Time-dependent inhibition of human Lon peptidase activity. Type of data set: biochemical.

Data set [2] concerns human ClpXP. Description: Inhibition of α-casein degradation by hClpXP. The class given is biochemical. The following applies: 10 µM DBN93, 10 µM casein, 2 µM ClpX and 2 µM ClpP, 5 mM ATP, SDS-PAGE. Put shortly:
(§1)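 Digests in 50 mM Tris pH 8.1, 15 mM Mg(OAc)₂, 5 mM DTT were run at 37 °C ±inhibitor. Aliquots were quenched with SDS loading dye at time points from 0 to 90 min, run on 12.5% SDS-PAGE and stained with Coomassie Blue.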

The subject of data set [3] is Lon in isolated rat liver mitochondria. Description: In organello degradation of 35S-labeled StAR in isolated mitochondria. The class given is cell-based. Put shortly: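 ³⁵S-Met StAR precursor was made by in vitro transcription and reticulocyte-lysate translation, then imported for 30 min at 30 °C into rat liver mitochondria (600 µg) in HSB buffer with ATP, GTP, NADH and creatine kinase system. Non-imported protein was removed with trypsin on ice, then trypsin inhibitor. Pellets were chased at 30 °C ±inhibitor, TCA-precipitated, run on 12% SDS-PAGE with autoradiography, and bands quantified. Mean of 3 independent experiments, SEM, Student's t-test.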

Data set [4] concerns human ClpXP. Description: Steady state peptidase activity assay. The class given is biochemical.
In data set [5] the test system is HeLa mitochondrial lysate immunodepleted of Lon. Put plainly: FRETN 89–98 cleavage in Lon-immunodepleted HeLa mitochondrial lysate. The class given is biochemical, human. The following applies: 10 µM DBN93, 100 µM FRETN 89–98, 1 mM ATP; at least three trials. The gist of the method:
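Affinity-purified anti-hLon was incubated overnight at 4 °C with HeLa mitochondria in 25 mM Tris pH 7.5, 100 mM NaCl, 0.1% Tween 20. Protein A agarose was pelleted, and the supernatant was desalted into 50 mM KPi pH 7, 20% glycerol, 0.1% Tween 20, then Bradford-quantified. Emission at 420 nm (ex 320 nm) was read for 1 hr.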

A further data set deals with human 20S proteasome. Description: Steady state peptidase activity assay. The following applies: 2 µM DBN93, 200 nM human 20S proteasome, 100 µM FRETN 89–98, 500 µM ATP. Type of data set: biochemical. Put shortly: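 Run in 50 mM HEPES pH 8.0, 5 mM Mg(OAc)₂, 2 mM DTT at 37 °C, with reactions started by adding 20S proteasome. Cleavage was read as fluorescence emission at 420 nm (ex 320 nm). Rate was taken from the slope of the linear phase of the time course.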

Data set [6] concerns the target T1, human Lon. Description: Inhibition of α-casein degradation by hLon. The class given is biochemical. The following applies: 10 µM DBN93, 10 µM casein, 1 µM hLon, 5 mM ATP, SDS-PAGE. Put shortly:
as §1

Setting [7] is: S. Typhimurium Lon, error s.e.m.

For the substance dansyl-YRGIT-Abu-B(OH)2 [DBN93], the “inhibition of Lon” value in the data set on S. Typhimurium Lon (4 µM DBN93 (condition of the hClpXP test)) is on record as “completely inhibited”. In addition, in the data set with S. Typhimurium Lon (setting [7]), the k3 is on record as 1.0 ± 0.3 × 10^5 M^−1s^−1, the k4 is 0.022 ± 0.007 s⁻¹, the k5 was 0.0032 ± 0.0003 s⁻¹ and the k6 was 0.00028 ± 0.00002 s⁻¹. The “time dependence of inhibition of hLon peptidase activity” value on human Lon [1] (Figure 3, panel a) is “inhibited by DBN93 in a time-dependent manner”. Moreover, the “Ki* of hLon vs Ki* of bacterial Lon” value on human Lon [1] (overall inhibitor potency) is reported as “comparable to the Ki* determined previously for bacterial Lon”. The “inhibition of α-casein degradation by hClpXP” value in the data set with human ClpXP [2] is “not by hClpXP”. Moreover, the “inhibition of StAR degradation in mitochondria” value in data set [3] (10 µM DBN93, 1 or 2 hr chase, rat mitochondria, n=3) is on record as “inhibits degradation of StAR”. Moreover, the “penetration of mitochondrial membranes” value in data set [3] (intact rat mitochondria, 10 µM DBN93, inferred from StAR degradation) is given as “can penetrate the mitochondrial membranes”. Further, the “inhibition of hClpXP” value in the data set on human ClpXP [4] (general statement) is on record as “does not inhibit this protease; also recorded: not inhibited”. Besides, the “effect on cleavage of FRETN 89–98 by hClpXP” value in the data set with human ClpXP [4] (up to 4 µM DBN93 (1 and 4 µM, Figure 5a)) is recorded as “not affected”. Further, in data set [5], the “effect on peptide cleavage in Lon-immunodepleted mitochondria” value is reported as “no decrease in peptide cleavage”. Further, in the data set on human 20S proteasome, the “inhibition of 20S proteasome catalyzed cleavage of FRETN 89–98” value is listed as “inhibited the cleavage; also recorded: inhibits”. The “inhibition of α-casein degradation by hLon” value against human Lon [6] is given as “inhibited α-casein degradation by hLon”.
